MEKK3 PB1 HTS: modulators of MEKK3-MEK5 PB1 binding, primary screen, biochemical, wildtype MEKK3, multiplex bead flow cytometry, Alexa488-MEK5; Mitogen-activated protein kinase kinase kinase 3 (Homo sapiens), Q99759; bead-based flow cytometry, Alexa488-MEK5 binding to MEKK3; actives lie on both sides; 0 = blocked by unlabeled MEK5, 100 = vehicle; binding response (% of control), % at 10 µM; hit rate 1.4% among 290,000;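 active = binding response more than 3 SD above or below the average of its plate-row segment, actives on both sides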;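 also: Alexa488 bead fluorescence after subtracting the streptavidin-only scavenger bead signal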
Target sequence (Q99759 whole entry, looked up): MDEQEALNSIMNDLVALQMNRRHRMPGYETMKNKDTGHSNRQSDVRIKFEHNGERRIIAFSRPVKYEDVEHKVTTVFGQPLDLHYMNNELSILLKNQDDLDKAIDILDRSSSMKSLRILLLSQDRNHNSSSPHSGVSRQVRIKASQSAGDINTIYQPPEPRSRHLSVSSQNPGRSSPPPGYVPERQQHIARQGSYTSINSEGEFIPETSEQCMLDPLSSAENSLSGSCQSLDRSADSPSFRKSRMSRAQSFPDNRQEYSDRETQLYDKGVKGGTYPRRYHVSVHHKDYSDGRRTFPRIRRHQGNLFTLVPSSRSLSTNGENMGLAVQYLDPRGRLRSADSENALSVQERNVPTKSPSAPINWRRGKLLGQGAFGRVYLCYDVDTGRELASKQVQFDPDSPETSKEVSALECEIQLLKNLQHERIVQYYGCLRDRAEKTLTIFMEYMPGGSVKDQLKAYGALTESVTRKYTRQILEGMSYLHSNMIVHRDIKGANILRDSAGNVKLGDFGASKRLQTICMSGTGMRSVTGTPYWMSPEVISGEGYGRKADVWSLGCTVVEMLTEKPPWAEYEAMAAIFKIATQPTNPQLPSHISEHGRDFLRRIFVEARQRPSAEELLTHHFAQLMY
Apaf1 inhib: inhibitors of human Apaf-1 apoptosome, primary screen, biochemical, DEVD-Rh110 fluorescence, uHTS | reconstituted apoptosome caspase-3 activity | Apoptotic protease-activating factor 1 (Homo sapiens), O14727 | inhibition, % at 20 µM | hit rate 0.71% among 330,000; active = inhibition of at least 40% at 20 µM;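 also: plate controls were DMSO wells for no effect and DEVD-CHO caspase inhibitor wells for full effect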
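Medium: Hepes buffer, pH 7.5 / System: biochemical Apaf-1 apoptosome reconstitution / Measured by: Rh110 fluorescence, excitation 480 nm, emission 540 nm / Times: compound with Apaf-1, dATP, procaspase-3 30 min, then 50 min reaction, room temperature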
MEKK2wt PB1 HTS: modulators of MEK5 binding to wildtype MEKK2, primary screen, biochemical, multiplex bead flow cytometry, Alexa488-MEK5. Mitogen-activated protein kinase kinase kinase 2 (Homo sapiens), Q9Y2U5. Alexa488-MEK5 binding to MEKK2 WT; actives lie on both sides. binding response (% of control), % at 10 µM. hit rate 1.1% among 290,000. AID 1531, 2009; in the data active = binding response below about 67% or above about 130%
UBC13 polyUb: UBC13 polyubiquitin chain formation inhibitors, primary screen, biochemical, TR-FRET, uHTS; Ubiquitin-conjugating enzyme E2 N (Homo sapiens), P61088; inhibition, % at 20 µM; hit rate 0.47% among 330,000; in the data active = inhibition above about 45%, passing the limit was not always enough
UCH37 DUB inh: inhibitors of human UCH37 deubiquitinase, primary screen, biochemical, Ub-AMC cleavage, fluorescence | purified proteasome/UCH37 | inhibition, % (test concentration not listed) | hit rate 0.33% among 330,000;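 active = mean inhibition over replicate wells above about 20%, limit read from the data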;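 also: 0% = compound-free wells with enzyme and 100% = wells lacking proteasome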
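Material: Human UCH37 enzyme supplied as purified proteasome complex | Schedule: 30 min compound-proteasome preincubation then 25 min substrate reaction, room temperature | Detection: AMC fluorescence from Ub-AMC cleavage, excitation 355 nm, emission 460 nm | Benchmarks: Wells without proteasome as full block, compound-free enzyme plus substrate as uninhibited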
MEKK2mut PB1 HTS: MEK5 binding signal on mutant MEKK2 PB1, primary screen, biochemical, multiplex bead flow cytometry, Alexa488-MEK5. Alexa488-MEK5 binding to MEKK2 mutant. percent response, % at 10 µM. hit rate 0.35% among 290,000. AID 1530, 2009; in the data active = percent response above about 24%, passing the limit was not always enough
Casp3 UBC13 ctr: CASP3 inhibitor validation, counterassay for project on UBE2N polyubiquitination blockers, biochemical, one dose. inhibition, % at 20 µM. shares compounds with UBC13 polyUb. hit rate 4% among 1,400. Recombinant caspase-3, Caspase-Glo 3/7 luminescence, 60 min. AID 488856, 2010;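 active = mean inhibition across replicates above about 26%, limit read from the data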;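 also: plate controls were DMSO with caspase-3 for no effect and DMSO wells lacking enzyme for full effect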
UBC13 confirm: UBC13 polyubiquitination inhibitors, single-point retest, confirmation, biochemical, TR-FRET, single concentration | shares compounds with UBC13 polyUb | inhibition, % at 10 µM | hit rate 68% among 1,400 | AID 488859, 2010; in the data active = inhibition above about 45%
* marks the source's active call; other numbers are inactive results; nt = no result shown. In the library only some 3% were active in any assay of this set; here they are far more common.

SMILES	MEKK3 PB1 HTS	Apaf1 inhib	MEKK2wt PB1 HTS	UBC13 polyUb	UCH37 DUB inh	MEKK2mut PB1 HTS	Casp3 UBC13 ctr	UBC13 confirm
O=C(CSc1nc2ccsc2c(=O)n1Cc1ccccc1)NCC1CCCO1 (stereo not given)	100.0	2.8	102.0	55.3*	-1.9	0.0	-1.5	58.2*
COCCCN(C(=O)c1ccccc1)c1nc(-c2ccc(OC)cc2)cs1	105.0	13.8	104.0	0.4	1.6	0.0	nt	nt
COc1ccc(N2CCN(CCCNC(=O)CCC(=O)N3CCOc4ccc(Cl)cc43)CC2)cc1	101.0	2.8	131.0	12.4	1.4	8.0	nt	nt
COCCNC(=S)N=Nc1c(O)[nH]c2ccc([N+](=O)[O-])cc12	94.0	-4.5	93.0	88.8*	8.1	-12.0	0.8	95.9*
Cc1ccc(C)c(N2CCN(CCCNC(=O)CCC(=O)N3CCOc4ccc(Cl)cc43)CC2)c1	107.0	24.9	150.0*	60.1*	nt	16.0	-1.8	79.7*
COc1cc(CC2C(=O)Nc3ccccc32)cc(C)c1O (stereo not given)	87.0	0.4	95.0	3.9	1.8	-6.0	nt	nt
Cn1c(=O)c2c(ncn2Cc2ccccc2)n(C)c1=O	98.0	-9.3	100.0	49.8*	4.7	2.0	-1.6	29.9
COc1ccc(OC)c(C(=O)NC(CC(N)=O)c2ccc(NCCN3CCOCC3)c([N+](=O)[O-])c2)c1 (stereo not given)	107.0	-6.9	106.0	-51.6	1.4	6.0	nt	nt
NC(=O)c1c(NC(=O)c2cccc(N3C(=O)CCC3=O)c2)sc2c1CCCCC2	97.0	-2.8	102.0	12.2	-137.5	2.0	nt	nt
CCCOC(=O)c1cccc(Nc2nc(-c3cccnc3)nc3ccccc23)c1	104.0	0.7	126.0	49.0*	-9.6	7.0	-4.4	65.7*
O=C(NNC(=O)c1nn(-c2ccc(F)cc2)ccc1=O)c1ccc(Cl)cc1	91.0	-16.8	93.0	70.7*	4.8	-3.0	-2.9	87.7*
CCOC(=O)c1c(-c2ccccc2)oc2ccc(OCC(O)CN(C)C)cc12 (stereo not given)	107.0	18.9	162.0*	46.6*	-284.9	25.0*	-4.1	52.2*
Cc1nc(N)sc1C(=O)OCC(C)C	103.0	-5.0	97.0	55.9*	-1.7	-1.0	-5.1	41.7
CCOC(=O)/C(=N/Nc1ccccc1)c1csc(Nc2ccccc2)n1	96.0	-6.0	109.0	2.2	nt	2.0	nt	nt
Cc1ccc(-c2oc3ncnc(N)c3c2-c2ccc(C)cc2)cc1	97.0	24.6	97.0	88.3*	-134.6	-8.0	-1.5	82.2*
CCCCNc1c(-c2ccc(OC)c(SC(C)CC)c2)nc2ccc(C)cn12 (stereo not given)	nt	38.4	nt	36.9	nt	nt	nt	nt
O=C(CCn1c(=O)[nH]c2ccsc2c1=O)N1CCN(c2cccc(Cl)c2)CC1	121.0	13.4	119.0	6.1	2.7	8.0	nt	nt
CCc1ccc(NS(=O)(=O)c2cccc3nsnc23)cc1	104.0	6.0	106.0	3.0	2.2	6.0	nt	nt
O=C(CC1C(=O)N(c2ccccc2)C(=S)N1c1ccccc1)c1ccc(Br)cc1 (stereo not given)	100.0	21.1	99.0	-21.7	1.1	-1.0	nt	nt
CC1=CC(C)(C)n2c(O)c(N=NC(N)=S)c3cc(C)cc1c32	90.0	7.0	92.0	56.8*	-1.0	-3.0	-2.8	52.0*
CCc1ccc(-c2cc3c(=O)n(CC(=O)NCCCN4CCC(Cc5ccccc5)CC4)nc(C)n3n2)cc1	110.0	25.0	203.0*	60.2*	1.9	29.0*	0.8	85.8*
CSCCC(NC(=O)c1ccccc1Br)C(=O)N1CCC(C)CC1 (stereo not given)	105.0	-12.0	98.0	1.2	1.9	-4.0	nt	nt
Cc1ccccc1NC(=O)COC(=O)COc1ccc2c(c1)CCC2	nt	12.3	nt	4.0	1.9	nt	nt	nt
O=C1/C(=C/c2cccc([N+](=O)[O-])c2)CSc2ccc(Cl)cc21	100.0	-15.1	96.0	48.6*	5.0	-4.0	0.7	82.7*
CCCCN(CC)CCCNC(=O)c1cc2c(=O)n(CC)c3ccccc3c2s1	107.0	5.3	122.0	49.5*	nt	8.0	4.5	61.5*
SMILES	MEKK3 PB1 HTS	Apaf1 inhib	MEKK2wt PB1 HTS	UBC13 polyUb	UCH37 DUB inh	MEKK2mut PB1 HTS	Casp3 UBC13 ctr	UBC13 confirm
Cc1ccc(Cc2c(C)c(C#N)c3[nH]c4ccccc4n3c2=O)cc1	102.0	5.8	101.0	2.7	-20.5	4.0	nt	nt
Oc1ccccc1Nc1nc(NCc2ccco2)c2ccccc2n1	103.0	-9.8	117.0	21.1	nt	15.0	nt	nt
CCn1c(SCC(=O)Nc2oc(C)c3c(C)n[nH]c(=O)c23)nc2sc(C)c(C)c2c1=O	nt	30.9	nt	63.8*	5.1	nt	-2.5	18.3
Cn1c(Cn2c(=O)sc3ccccc32)nnc1SCC(=O)N1CCCC1	84.0	-1.7	88.0	10.4	0.5	-6.0	nt	nt
O=C(Cn1cc[n+](CC(=O)c2ccccc2)c1)c1ccccc1	98.0	-2.1	104.0	10.5	-0.8	4.0	nt	nt
O=C(CN(Cc1ccco1)C(=O)CNS(=O)(=O)c1ccccc1)NCc1ccc(F)cc1	105.0	3.9	98.0	-6.5	2.9	0.0	nt	nt
Cc1ccc(NC2=C/C(=N/S(=O)(=O)c3cccs3)c3ccccc3C2=O)cc1C	102.0	nt	96.0	nt	nt	2.0	nt	nt
CC(C)C(=O)Nc1ccc2nn(-c3ccccc3)nc2c1	110.0	-1.7	108.0	47.7*	-157.4	0.0	48.9*	32.2
Cc1ccc(C)n1-c1nnc(N2CCC(C(=O)NCCCN3CC(C)CC(C)C3)CC2)s1 (stereo not given)	101.0	-402.0	102.0	1.5	3.4	0.0	nt	nt
Cc1cccc(C)c1NC(=O)Cn1c(=O)n(CCCC(=O)NC2CCN(Cc3ccccc3)CC2)c(=O)c2ccccc21	101.0	1.9	102.0	84.8*	1.2	0.0	-1.8	104.9*
CC1(C)CC(=O)C(N=Nc2ccc(Br)cc2)=C(O)C1	98.0	-18.5	97.0	-2.2	2.5	2.0	nt	nt
COCCN(C(=O)CC1CCCC1)c1c(N)n(CC(C)C)c(=O)[nH]c1=O	nt	-4.8	nt	3.0	1.4	nt	nt	nt

High-throughput results as filed in PubChem BioAssay.
